Results published in ChEMBL document CHEMBL1151786, “Triphenylmethylamides (TPMAs): Structure-activity relationship of compounds that induce apoptosis in melanoma cells” (Bioorg Med Chem Lett, 2008).
≈ marks a conversion by molar mass, not a printed value. Calls of active or inactive are those of the source. The rule behind the calls is not given here.

Key:
SK-MEL-5 = assay: Growth inhibition of human SK-MEL-5 cells after 72 hrs by SRB assay; type: functional, cell-based; conditions: SK-MEL-5, 72 h
In short: (§1)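 Melanoma cells were exposed to a range of compound concentrations for 72 h. Growth inhibition was read as biomass by sulforhodamine B staining. IC50 is the average of three separate occasions, given with standard deviation, from dose–response curves.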

UACC-62 = assay: Growth inhibition of human UACC62 cells after 72 hrs by SRB assay; type: functional, cell-based; conditions: UACC-62, 72 h; in short: as §1
MCF7 = assay: Antiproliferative activity against human MCF7 cells after 72 hrs by SRB assay; type: functional, cell-based; conditions: MCF7, 72 h
In short: (§2)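 Cancer cell lines were incubated with compound for 72 h. Growth or viability was measured by a method given in the supporting information. IC50 values are averages with standard deviations from three independent experiments.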

U-937 [1] = assay: Antiproliferative activity against human U937 cells after 72 hrs by SRB assay; type: functional, cell-based; conditions: U-937, 72 h; in short: as §2
HL-60 [2] = assay: Antiproliferative activity against human HL60 cells after 72 hrs by SRB assay; type: functional, cell-based; conditions: HL-60, 72 h; in short: as §2
HL-60 [3] = assay: Cell cycle arrest in human HL60 cells assessed as accumulation at G1 phase at 20 uM after 6 hrs by flow cytometry using propidium iodide staining; type: functional, cell-based
In short: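 HL-60 cells were treated for 6 h with 20 µM compound or with vehicle alone. They were then stained with propidium iodide and analysed by flow cytometry for the percentage of cells in G0/G1, S and G2/M.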

PC-12 = assay: Antiproliferative activity against rat PC12 cells after 72 hrs by SRB assay; type: functional, cell-based; conditions: PC-12, 72 h; in short: as §2
U-937 [4] = assay: Induction of early apoptosis in human U937 cells at 100 uM after 48 hrs by flow cytometry using FITC-conjugated annexin V and propidium iodide staining relative to control; type: functional
In short: (§3)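 U-937 cells were exposed for 48 h to 100 µM compound or to vehicle. Cells were stained with FITC-conjugated Annexin V to detect phosphatidylserine externalization and with propidium iodide to test membrane integrity, then quantified by flow cytometry. Quadrants were scored, with Annexin V-positive/propidium iodide-negative taken as early apoptotic.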

[5] = Aqueous solubility in phosphate-buffered saline at pH 7.4; type: physicochemical; conditions: read-out: Stability
U-937 [6] = assay: Induction of apoptosis in human U937 cells assessed as nonviable necrotic cells at 100 uM after 48 hrs by flow cytometry using FITC-conjugated annexin V and propidium iodide staining relative to control; type: functional; in short: as §3
U-937 [7] = assay: Induction of apoptosis in human U937 cells assessed as viable cells at 100 uM after 48 hrs by flow cytometry using FITC-conjugated annexin V and propidium iodide staining relative to control; type: functional; conditions: U-937, 48 h, read-out: Activity; in short: as §3
U-937 [8] = assay: Induction of late apoptosis in human U937 cells at 100 uM after 48 hrs by flow cytometry using FITC-conjugated annexin V and propidium iodide staining relative to control; type: functional; in short: as §3

Row | SMILES | IC50 (SK-MEL-5) [µM] | IC50 (UACC-62) [µM] | other results
1 | COC(=O)[C@@H](Cc1ccccc1)NC(=O)C(c1ccccc1)(c1ccccc1)c1cccs1 | 12 | 21 | 
2 | COC(=O)[C@@H](Cc1ccccc1)NC(=O)C1(c2ccccc2)c2ccccc2-c2ccccc21 | 23 | 27 | 
3 | O=C(NCCc1ccccc1)C(c1ccccc1)(c1ccccc1)c1ccccc1 | 5.8 | 8.3 | IC50 (MCF7): 7.1 µM; IC50 (U-937 [1]): 9.5 µM; IC50 (HL-60 [2]): 7.7 µM; Activity (HL-60 [3]): Active; IC50 (PC-12): 31 µM
4 | COC(=O)[C@@H](Cc1ccccc1)NC(=O)C(c1ccccc1)(c1ccc(O)cc1)c1ccc(O)cc1 | 6.7 | 20 | 
5 | COC(=O)[C@@H](Cc1ccccc1)NC(=O)C(c1ccc(OC)cc1)(c1ccc(OC)cc1)c1ccc(OC)cc1 | 49 | > 100 | 
6 | O=C(CC(c1ccccc1)(c1ccccc1)c1ccccc1)NCCc1ccccc1 | 17 | 50 | 
7 | COc1ccc(C(C(=O)NCCc2ccccc2)(c2ccccc2)c2ccccc2)cc1 | 29 | 13 | Activity (HL-60 [3]): Active
8 | O=C(NCCc1ccccc1)C(c1ccc(O)cc1)(c1ccc(O)cc1)c1ccc(O)cc1 | 36 | 71 | 
9 | O=C(NCCc1ccccc1)C(c1ccccc1)(c1ccccc1)c1ccc(O)c(O)c1 | 4.2 | 2.1 | Activity (U-937 [4]): 23.17%; solubility [5]: 80 µM (≈ 33.9 µg/mL); Activity (U-937 [6]): 12.79%; IC50 (MCF7): 8.1 µM; IC50 (U-937 [1]): 5.9 µM; viability at 100 µM (U-937 [7]): 5.48%; IC50 (HL-60 [2]): 6.2 µM; Activity (HL-60 [3]): Active; IC50 (PC-12): 85 µM; Activity (U-937 [8]): 58.56%
10 | O=C(NCCc1ccccc1)C(c1ccccc1)(c1ccc(O)cc1)c1ccc(O)cc1 | 8.6 | 47 | 
11 | COC(=O)[C@@H](Cc1ccccc1)NC(=O)C(c1ccccc1)(c1ccccc1)c1ccc(OC)cc1 | 6.1 | 27 | 
12 | COC(=O)[C@@H](Cc1ccccc1)NC(=O)C(c1ccccc1)(c1ccccc1)c1ccccc1 | 5.7 | 14 | solubility [5]: 20 µM (≈ 8.99 µg/mL); IC50 (MCF7): 8 µM; IC50 (U-937 [1]): 7.2 µM; IC50 (HL-60 [2]): 7.3 µM; Activity (HL-60 [3]): Active; IC50 (PC-12): 16 µM
13 | COC(=O)[C@@H](Cc1ccccc1)NC(=O)CC(c1ccccc1)(c1ccccc1)c1ccccc1 | 5.1 | > 100 | 
14 | O=C(CCCC(c1ccccc1)(c1ccccc1)c1ccccc1)NCCc1ccccc1 | 5.4 | 26 | Activity (HL-60 [3]): Active
15 | O=C(NCCc1ccccc1)C1(c2ccccc2)c2ccccc2-c2ccccc21 | 20 | 20 | 
16 | COc1ccc(C(C(=O)NCCc2ccccc2)(c2ccc(OC)cc2)c2ccc(OC)cc2)cc1 | 20 | > 100 | 
17 | COC(=O)[C@@H](Cc1ccccc1)NC(=O)CCCC(c1ccccc1)(c1ccccc1)c1ccccc1 | 5.8 | 45 | 
18 | O=C(NCCc1ccccc1)C(c1ccccc1)(c1ccccc1)c1ccc(O)cc1 | 8.1 | 13 | 
19 | COC(=O)[C@@H](Cc1ccccc1)NC(=O)C(c1ccc(O)cc1)(c1ccc(O)cc1)c1ccc(O)cc1 | 13 | 27 | 
20 | COC(=O)[C@@H](Cc1ccccc1)NC(=O)C(c1ccccc1)(c1ccc(OC)cc1)c1ccc(OC)cc1 | 24 | > 100 | 
21 | COC(=O)[C@@H](Cc1ccccc1)NC(=O)CCC(c1ccccc1)(c1ccccc1)c1ccccc1 | 2.5 | 40 | IC50 (MCF7): 6.1 µM; IC50 (U-937 [1]): 6.8 µM; IC50 (HL-60 [2]): 6 µM; IC50 (PC-12): 74 µM
22 | O=C(NCCc1ccccc1)C(c1ccccc1)(c1ccccc1)c1cccs1 | 9 | 13 | 
23 | O=C(CCC(c1ccccc1)(c1ccccc1)c1ccccc1)NCCc1ccccc1 | 5.5 | 50 | 
24 | COC(=O)[C@@H](Cc1ccccc1)NC(=O)C(c1ccccc1)(c1ccccc1)c1ccc(O)cc1 | 8.1 | 21 | 
25 | COc1ccc(C(C(=O)NCCc2ccccc2)(c2ccccc2)c2ccc(OC)cc2)cc1 | 14 | 20 | Activity (HL-60 [3]): Active
